# Laboratory results from PMC6503841 (Nature chemical biology, 2018).
# Where a SMILES comes first, the peptide text is derived from it. Where no end group is shown, it is not given here. The star is where a group is joined. Oxazole(5-CO) = O=C(c1cnco1)*; Crotonyl(E) = C/C=C/C(=O)*; 2Furoyl = O=C(c1ccco1)*; Cbz = O=C(OCc1ccccc1)*
# T1: AF9 YEATS (Homo sapiens, UniProt P42568)
# T1 sequence (P42568 1-138): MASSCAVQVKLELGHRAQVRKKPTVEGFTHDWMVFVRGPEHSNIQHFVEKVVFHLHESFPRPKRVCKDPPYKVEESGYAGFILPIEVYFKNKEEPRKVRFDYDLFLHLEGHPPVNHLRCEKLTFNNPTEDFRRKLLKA
# T2: ENL YEATS (Homo sapiens, UniProt Q03111)
# T2 sequence (Q03111 1-138): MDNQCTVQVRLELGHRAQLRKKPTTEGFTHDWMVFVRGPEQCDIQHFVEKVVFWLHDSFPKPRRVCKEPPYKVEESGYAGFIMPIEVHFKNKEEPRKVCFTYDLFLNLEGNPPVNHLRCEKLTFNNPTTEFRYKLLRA
# T3: endogenous ENL (Homo sapiens, UniProt Q03111)
# T3 sequence (Q03111 1-559): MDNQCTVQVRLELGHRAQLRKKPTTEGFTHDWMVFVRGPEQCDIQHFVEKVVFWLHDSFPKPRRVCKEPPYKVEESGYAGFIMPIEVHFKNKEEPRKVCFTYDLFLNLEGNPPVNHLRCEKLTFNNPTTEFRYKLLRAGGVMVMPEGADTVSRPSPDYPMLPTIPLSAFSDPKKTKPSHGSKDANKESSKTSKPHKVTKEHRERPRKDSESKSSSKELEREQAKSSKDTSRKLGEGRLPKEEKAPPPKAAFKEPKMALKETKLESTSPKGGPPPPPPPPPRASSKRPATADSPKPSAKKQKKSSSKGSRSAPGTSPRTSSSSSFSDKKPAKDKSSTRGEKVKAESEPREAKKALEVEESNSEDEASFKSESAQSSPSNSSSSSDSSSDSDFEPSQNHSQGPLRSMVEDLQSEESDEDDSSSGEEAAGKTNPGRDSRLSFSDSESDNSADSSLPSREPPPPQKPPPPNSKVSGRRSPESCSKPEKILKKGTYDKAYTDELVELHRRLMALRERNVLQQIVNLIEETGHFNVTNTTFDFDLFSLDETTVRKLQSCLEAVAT
# T4: endogenous AF9 (Homo sapiens, UniProt P42568)
# T4 sequence (P42568 1-568): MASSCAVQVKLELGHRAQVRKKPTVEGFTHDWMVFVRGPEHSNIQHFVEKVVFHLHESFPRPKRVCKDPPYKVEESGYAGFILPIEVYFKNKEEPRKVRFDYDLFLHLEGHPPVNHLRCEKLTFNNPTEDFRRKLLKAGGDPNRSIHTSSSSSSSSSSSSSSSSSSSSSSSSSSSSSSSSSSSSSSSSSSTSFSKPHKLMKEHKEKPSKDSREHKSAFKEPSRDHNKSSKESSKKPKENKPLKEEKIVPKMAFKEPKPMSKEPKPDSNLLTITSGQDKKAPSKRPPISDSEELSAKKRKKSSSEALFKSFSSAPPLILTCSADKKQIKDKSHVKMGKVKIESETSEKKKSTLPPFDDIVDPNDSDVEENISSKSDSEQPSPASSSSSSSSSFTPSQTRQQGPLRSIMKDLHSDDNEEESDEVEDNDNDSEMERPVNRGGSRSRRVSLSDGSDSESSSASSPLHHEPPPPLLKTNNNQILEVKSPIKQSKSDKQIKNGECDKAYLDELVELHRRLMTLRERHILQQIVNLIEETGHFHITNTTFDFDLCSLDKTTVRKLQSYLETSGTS
# T5: ENL (Homo sapiens, UniProt Q03111)
# T5 sequence (Q03111 1-559): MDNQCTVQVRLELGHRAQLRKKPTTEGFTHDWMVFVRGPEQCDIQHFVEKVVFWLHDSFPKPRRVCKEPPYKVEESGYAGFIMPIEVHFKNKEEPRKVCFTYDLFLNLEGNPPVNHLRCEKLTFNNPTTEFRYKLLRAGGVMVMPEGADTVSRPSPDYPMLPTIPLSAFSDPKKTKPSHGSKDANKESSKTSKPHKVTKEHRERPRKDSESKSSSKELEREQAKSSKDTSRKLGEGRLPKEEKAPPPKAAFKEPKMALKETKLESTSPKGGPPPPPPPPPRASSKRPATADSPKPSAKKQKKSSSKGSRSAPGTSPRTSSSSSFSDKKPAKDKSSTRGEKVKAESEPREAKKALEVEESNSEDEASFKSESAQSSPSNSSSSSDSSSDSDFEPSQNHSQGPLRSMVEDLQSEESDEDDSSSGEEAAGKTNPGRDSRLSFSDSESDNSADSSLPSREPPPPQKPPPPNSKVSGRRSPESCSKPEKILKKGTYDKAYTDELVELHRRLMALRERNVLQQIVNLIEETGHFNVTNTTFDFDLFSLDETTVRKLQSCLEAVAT
# T6: AF9 YEATS domain, AF9 (1–138) (human, UniProt P42568 1-138)
# T6 sequence (looked up): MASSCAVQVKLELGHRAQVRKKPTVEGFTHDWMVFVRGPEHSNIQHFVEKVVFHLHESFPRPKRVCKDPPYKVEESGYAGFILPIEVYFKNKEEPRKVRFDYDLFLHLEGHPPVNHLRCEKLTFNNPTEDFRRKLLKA
# T7: ENL YEATS domain, ENL (1–138) (human, UniProt Q03111 1-138)
# T7 sequence (looked up): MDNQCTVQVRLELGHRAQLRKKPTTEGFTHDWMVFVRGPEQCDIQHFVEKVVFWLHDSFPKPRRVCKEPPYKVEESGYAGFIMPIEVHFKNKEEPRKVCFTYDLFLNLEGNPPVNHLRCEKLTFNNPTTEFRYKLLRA
# Legend:
# AF9 YEATS [1] = target: T1, AF9 YEATS; assay: isothermal titration calorimetry; format: binding; conditions: ITC Kd versus the crotonyl group (H3K9cr)
# ENL YEATS = target: T2, ENL YEATS; assay: competitive photo-cross-linking assay, ENL YEATS; format: binding; conditions: comparing with AF9 YEATS
# [2] = tested on: YEATS domains of YEATS2 and GAS41; assay: competitive photo-cross-linking assay, YEATS2 and GAS41 YEATS domains; format: binding, human; conditions: AF9 and ENL versus YEATS2 and GAS41; result in words
# AF9 YEATS [3] = target: T1, AF9 YEATS; assay: competitive photo-cross-linking assay; format: binding; conditions: compared with ENL YEATS
# endogenous ENL = target: T3, endogenous ENL; assay: competitive photo-cross-linking pull-down in nuclear extracts, ENL; format: binding
# endogenous AF9 [4] = target: T4, endogenous AF9; assay: competitive photo-cross-linking pull-down in nuclear extracts, AF9; format: binding
# ENL = target: T5, ENL; assay: cellular thermal shift assay; format: cell-based; conditions: MOLM-13, MV4;11, HEL cells, 50 μM, 12 h; 55 °C, 57 °C, and 59 °C
# Procedure, shortened: (§1)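 CETSA: MOLM-13 (Flag-ENL), MV4;11 or HEL cells were incubated with 50 μM test compound for 12 h, washed with PBS and resuspended in PBS with protease inhibitors (~3 million cells/100 μl). Aliquots were heated at indicated temperatures for 3 min, then held at room temperature for 3 min. Cells were lysed by two liquid-nitrogen freeze-thaw cycles and spun at 20,000×g for 20 min at 4 °C. Soluble supernatant was immunoblotted.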
# endogenous AF9 [5] = target: T4, endogenous AF9; assay: cellular thermal shift assay; format: cell-based; conditions: MOLM-13, MV4;11, HEL cells, 50 μM, 12 h
# Procedure, shortened: as §1
# [6] = tested on: ENL at HOXA10, MYB, MYC and MEIS1 in MOLM-13 cells; assay: ChIP-qPCR of ENL at target genes; format: cell-based, human; conditions: MOLM-13 (Flag-ENL) cells, 50 μM, 24 hours
# Procedure, shortened: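 MOLM-13 (Flag-ENL) cells (about 20 million) were treated with or without 50 μM test compound for 24 h, cross-linked with formaldehyde for 10 min at room temperature and quenched with glycine. Chromatin was sonicated to 600–800 bp. 50 μg chromatin (5 μg input) was immunoprecipitated overnight at 4 °C with anti-FLAG M2 magnetic beads, washed, eluted and reverse cross-linked. DNA was measured by qPCR as percentage of input, n = 4 (HOXA10) or 3 (others).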
# MOLM-13 cells = assay: RT-qPCR of mRNA levels in MOLM-13 cells; format: cell-based, human
# [7] = target: ENL YEATS domain, ENL (1–138) (human) (UniProt Q03111); assay: cross-linking
# [8] = target: T6, AF9 YEATS domain, AF9 (1–138); assay: ITC
# [9] = target: T7, ENL YEATS domain, ENL (1–138); assay: cross-linking
# [10] = target: T6, AF9 YEATS domain, AF9 (1–138); assay: cross-linking
# [11] = nuclear extracts of HeLa S3 and MOLM-13 (Flag-ENL), result in words
molecule,measurement,setting,value
C[C@H](NC(=O)[C@@H](NC(=O)[C@H](CCC(N)=O)NC(=O)[C@@H](N)CCCCN)[C@@H](C)O)C(=O)N[C@@H](CCCNC(=N)N)C(=O)N[C@@H](CCCCNC(=O)c1ccco1)C(=O)N[C@@H](CO)C(=O)N[C@H](C(=O)NCC(=O)NCC(N)=O)[C@@H](C)O [XL-07] (H-KQTARK(2Furoyl)STGG-NH2; N-terminus and C-terminus assumed),binding enhancement,AF9 YEATS [1],4.5 fold
C[C@H](NC(=O)[C@@H](NC(=O)[C@H](CCC(N)=O)NC(=O)OCc1ccccc1)[C@@H](C)O)C(=O)N[C@@H](CCCNC(=N)N)C(=O)N[C@@H](CCCCNC(=O)c1ccco1)C(N)=O [XL-07i],lower potency against ENL YEATS,ENL YEATS,5 fold
same,selectivity among YEATS domains,[2],more selective toward the YEATS domains of AF9 and ENL over YEATS2 and GAS41
C[C@H](NC(=O)[C@@H](NC(=O)[C@H](CCC(N)=O)NC(=O)[C@@H](N)CCCCN)[C@@H](C)O)C(=O)N[C@@H](CCCNC(=N)N)C(=O)N[C@@H](CCCCNC(=O)c1cnco1)C(=O)N[C@@H](CO)C(=O)N[C@H](C(=O)NCC(=O)NCC(N)=O)[C@@H](C)O [XL-13] (H-KQTARK(Oxazole(5-CO))STGG-NH2; N-terminus and C-terminus assumed),binding enhancement,AF9 YEATS [1],14.7 fold
C[C@H](NC(=O)OCc1ccccc1)C(=O)N[C@@H](CCCNC(=N)N)C(=O)N[C@@H](CCCCNC(=O)c1cnco1)C(N)=O [XL-13m],weaker inhibition against AF9 YEATS,AF9 YEATS [3],4.5 fold
same,photo-H3K9cr-induced enrichment of ENL,endogenous ENL; [11],significantly inhibited
same,inhibition at 2 µM,endogenous ENL; read-out: inhibition of photo-H3K9cr-induced enrichment of endogenous ENL,~50%
same,enrichment of AF9,endogenous AF9 [4]; [11],little effects
same,inhibition at 2 µM,endogenous AF9 [4]; read-out: inhibition of enrichment of AF9,~3%
same,thermal stability of ENL (soluble protein),ENL,higher abundance of soluble ENL proteins
same,thermal stability of endogenous AF9,endogenous AF9 [5],almost no differences
same,"abundance of ENL at HOXA10, MYB, MYC and MEIS1",[6],decreases in the abundance of ENL
same,"transcription levels of HOXA10, MYB, MYC and MEIS1","MOLM-13 cells; MOLM-13 (Flag-ENL) cells, 50 μM, 24 hours",significant loss in the transcription levels
same,transcription suppression of MYC and HOXA9,"MOLM-13 cells; co-treatment of XL-13m (50 μM) and EPZ-5676 (500 nM), 72 hours",enhanced effect on the transcription suppression
C[C@H](NC(=O)OCc1ccccc1)C(=O)N[C@@H](C)C(=O)N[C@@H](CCCNC(=N)N)C(=O)N[C@@H](CCCCNC(=O)c1cnco1)C(N)=O [XL-13n] (Cbz-AARK(Oxazole(5-CO))-NH2),weaker inhibition against AF9 YEATS,AF9 YEATS [3],6.1 fold
"XL-13l (dipeptide with only the RK signature motif, 5-oxazolecarbonyl at K27)",IC50,[7],3.3 µM
Cbz-QTARK(Oxazole(5-CO)) [XL-13a (XL-07i with the 2-furancarbonyl group replaced by a 5-oxazolecarbonyl group)],Kd,[8],130 nM
same,fold lower potency than against AF9 YEATS,[9],2.9 fold
same,IC50,[10],240 nM
Cbz-QTARK(2Furoyl),Kd,[8],330 nM
same,fold lower potency than against AF9 YEATS,[9],5 fold
same,IC50,[10],260 nM
QTARK(2Furoyl) [XL-07h (pentapeptide with the QTARK sequence)],IC50,[10],4500 nM
"KQTARK(Crotonyl(E))STGG (peptide, UniProt P68431 5-14, looked up) [H3K9cr peptide (histone H3 residues 4–13, Lys 9 crotonylated)]",Kd,[8],14700 nM
same,IC50,[10],6000 nM
